Results taken from ChEMBL document CHEMBL4351008, “Discovery of novel pyrimidine-based benzothiazole derivatives as potent cyclin-dependent kinase 2 inhibitors with anticancer activity” (Eur J Med Chem, 2019).

Tests used:
HCT-116 = test: Antiproliferative activity against human HCT116 cells incubated for 48 hrs by MTT assay; format: functional, cell-based; settings: HCT-116, 48 h
In short: (§1)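 Cells kept at 37 °C in humidified 5% CO2: MDA-MB-231, MCF-7, HeLa and HCT116 in RPMI-1640; PC-3 in DMEM/F12; both media had 10% FBS. Compounds came from 60 mM DMSO stocks diluted in medium. At 70–80% confluence, cells got fresh medium with compound for 48 h at 37 °C, with 0.1% DMSO as negative control. MTT (5 mg/mL stock) was added for 4 h, and formazan was dissolved in DMSO and read at 570 nm. % inhibition was taken relative to control, IC50 was fitted, and data are mean ± SD of three independent experiments in duplicate.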

PC-3 = test: Antiproliferative activity against human PC3 cells incubated for 48 hrs by MTT assay; format: functional, cell-based; settings: PC-3, 48 h; in short: as §1
MDA-MB-231 = test: Antiproliferative activity against human MDA-MB-231 cells incubated for 48 hrs by MTT assay; format: functional, cell-based; settings: MDA-MB-231, 48 h; in short: as §1
MCF7 = test: Antiproliferative activity against human MCF7 cells incubated for 48 hrs by MTT assay; format: functional, cell-based; settings: MCF7, 48 h; in short: as §1
HeLa = test: Antiproliferative activity against human HeLa cells incubated for 48 hrs by MTT assay; format: functional, cell-based; in short: as §1
CDK2/Cyclin A2 = CDK2/Cyclin A2 (Homo sapiens, UniProt P24941); test: Inhibition of CDK2/cyclin A2 (unknown origin) using histone H1 and ATP as substrate incubated for 40 mins by kinase-glo luminescence assay; format: protein-complex assay
[1] = molecular target: CDK2/Cyclin A2 (Homo sapiens) (UniProt P24941+P20248); test: Inhibition of CDK2/cyclin A2 (unknown origin) using histone H1 and ATP as substrate at 1 uM incubated for 40 mins by kinase-glo luminescence assay relative to control; format: protein-complex assay
In short: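 Recombinant CDK2/cyclin A2 (0.2 µg/mL) was run with 0.1 mg/mL histone H1 and 10 µM ATP in 40 mM Tris pH 7.4, 10 mM MgCl2, 0.1 mg/mL BSA and 1 mM DTT, for 40 min at 30 °C. Compound was tested at 1 µM final, with 1% DMSO final. Remaining ATP was quantified by Kinase-Glo Plus luminescence, which is inversely related to kinase activity.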

IC50 (HCT-116)	IC50 (PC-3)	IC50 (MDA-MB-231)	IC50 (MCF7)	IC50 (HeLa)	IC50 (CDK2/Cyclin A2)	inhibition [1]	SMILES
1.35 µM	> 50 µM	> 50 µM	> 50 µM	1.4 µM	–	–	CS(=O)(=O)c1ccc(Nc2nccc(Nc3nc4ccc(Cl)cc4s3)n2)cc1
3.27 µM	2.83 µM	4.98 µM	6.88 µM	3.17 µM	0.0127 µM	95%	CS(=O)(=O)c1ccc(Nc2ncc(F)c(Nc3nc4ccccc4s3)n2)cc1
8.62 µM	1.43 µM	2.79 µM	8.34 µM	8.77 µM	–	–	NS(=O)(=O)c1ccc(Nc2ncc(F)c(Nc3nc4ccc(Cl)cc4s3)n2)cc1
2.01 µM	6.98 µM	7.58 µM	> 50 µM	3.46 µM	–	–	Cc1cnc(Nc2ccc(S(N)(=O)=O)cc2)nc1Nc1nc2ccc(F)cc2s1
7.86 µM	> 50 µM	> 50 µM	> 50 µM	36.7 µM	–	–	COc1ccc2nc(Nc3nc(Nc4ccc(S(N)(=O)=O)cc4)ncc3C)sc2c1
1.75 µM	> 50 µM	4.44 µM	> 50 µM	2.3 µM	–	77%	Cc1ccc2nc(Nc3ccnc(Nc4ccc(S(C)(=O)=O)cc4)n3)sc2c1
0.47 µM	0.36 µM	7.2 µM	10.7 µM	0.73 µM	–	–	Cc1ncc(-c2ccnc(Nc3ccc(S(C)(=O)=O)cc3)n2)n1C(C)C [AZD-5438]
> 50 µM	> 50 µM	8.9 µM	> 50 µM	> 50 µM	–	–	CS(=O)(=O)c1ccc(Nc2ncc(F)c(Nc3nc4ccc(F)cc4s3)n2)cc1
9.18 µM	> 50 µM	14.3 µM	> 50 µM	17.2 µM	–	–	Cc1ccc2nc(Nc3nc(Nc4ccc(S(C)(=O)=O)cc4)ncc3F)sc2c1
6.33 µM	> 50 µM	22.5 µM	> 50 µM	34.3 µM	–	–	Cc1cnc(Nc2ccc([N+](=O)[O-])cc2)nc1Nc1nc2ccccc2s1
11.5 µM	> 50 µM	26.6 µM	> 50 µM	13 µM	–	–	COc1ccc2nc(Nc3nc(Nc4ccc(S(N)(=O)=O)cc4)ncc3F)sc2c1
5.17 µM	3.1 µM	5 µM	15.3 µM	2.06 µM	–	84%	NS(=O)(=O)c1ccc(Nc2nccc(Nc3nc4ccccc4s3)n2)cc1
1.66 µM	> 50 µM	16.8 µM	> 50 µM	2.8 µM	0.0217 µM	91%	Cc1cnc(Nc2ccc(S(N)(=O)=O)cc2)nc1Nc1nc2ccccc2s1
27.8 µM	> 50 µM	> 50 µM	> 50 µM	16.3 µM	–	–	Cc1cnc(Nc2cccc(F)c2)nc1Nc1nc2ccccc2s1
0.76 µM	> 50 µM	14.8 µM	6.55 µM	0.46 µM	0.0378 µM	90%	Cc1cnc(Nc2ccc(S(C)(=O)=O)cc2)nc1Nc1nc2ccccc2s1
18.7 µM	> 50 µM	37.2 µM	> 50 µM	4.34 µM	–	–	Cc1cnc(Nc2ccc(N3CCCCC3)cc2)nc1Nc1nc2ccccc2s1
8.37 µM	1.71 µM	5.91 µM	10.6 µM	11.3 µM	–	80%	CS(=O)(=O)c1ccc(Nc2nccc(Nc3nc4ccccc4s3)n2)cc1

IC50 (HCT-116)	IC50 (PC-3)	IC50 (MDA-MB-231)	IC50 (MCF7)	IC50 (HeLa)	IC50 (CDK2/Cyclin A2)	inhibition [1]	SMILES
2.5 µM	13.4 µM	5.9 µM	4.32 µM	4.18 µM	–	81%	Cc1cnc(Nc2ccc(S(C)(=O)=O)cc2)nc1Nc1nc2ccc(Cl)cc2s1
> 50 µM	> 50 µM	> 50 µM	> 50 µM	> 50 µM	–	–	Cc1cnc(Nc2ccc(F)cc2)nc1Nc1nc2ccccc2s1
0.9 µM	1.64 µM	3.87 µM	5.74 µM	0.66 µM	–	82%	Cc1ccc2nc(Nc3ccnc(Nc4ccc(S(N)(=O)=O)cc4)n3)sc2c1
20.7 µM	> 50 µM	11.1 µM	> 50 µM	> 50 µM	–	–	CS(=O)(=O)c1ccc(Nc2ncc(F)c(Nc3nc4ccc(Cl)cc4s3)n2)cc1
1.48 µM	3.03 µM	6.24 µM	11 µM	1.73 µM	–	–	COc1ccc2nc(Nc3ccnc(Nc4ccc(S(N)(=O)=O)cc4)n3)sc2c1
2.63 µM	1.27 µM	4.74 µM	5.85 µM	25.4 µM	–	–	COc1ccc2nc(Nc3nc(Nc4ccc(S(C)(=O)=O)cc4)ncc3F)sc2c1
> 50 µM	> 50 µM	> 50 µM	> 50 µM	> 50 µM	–	–	Cc1cnc(Nc2ccc(Cl)cc2)nc1Nc1nc2ccccc2s1
2.52 µM	5.4 µM	9.42 µM	8.43 µM	3.73 µM	–	90%	Cc1cnc(Nc2ccc(S(N)(=O)=O)cc2)nc1Nc1nc2ccc(Cl)cc2s1
2.27 µM	2.7 µM	32.7 µM	> 50 µM	4.13 µM	–	–	COc1ccc2nc(Nc3ccnc(Nc4ccc(S(C)(=O)=O)cc4)n3)sc2c1
0.86 µM	1.94 µM	2.08 µM	> 60 µM	0.56 µM	–	89%	CS(=O)(=O)c1ccc(Nc2nccc(Nc3nc4ccc(F)cc4s3)n2)cc1
24 µM	> 50 µM	> 50 µM	3.26 µM	> 50 µM	–	–	Cc1cnc(Nc2ccc(S(C)(=O)=O)cc2)nc1Nc1nc2ccc(F)cc2s1
> 50 µM	> 50 µM	> 50 µM	> 50 µM	> 50 µM	–	–	Cc1cnc(Nc2ccc(C(C)C)cc2)nc1Nc1nc2ccccc2s1
1.46 µM	4.96 µM	6.39 µM	24.5 µM	1.89 µM	0.0214 µM	92%	Cc1ccc2nc(Nc3nc(Nc4ccc(S(N)(=O)=O)cc4)ncc3F)sc2c1
3.87 µM	2.71 µM	9.08 µM	> 50 µM	3.28 µM	–	–	Cc1ccc2nc(Nc3nc(Nc4ccc(S(N)(=O)=O)cc4)ncc3C)sc2c1
3.26 µM	> 50 µM	22.6 µM	> 50 µM	4.52 µM	0.0165 µM	93%	NS(=O)(=O)c1ccc(Nc2ncc(F)c(Nc3nc4ccccc4s3)n2)cc1
> 50 µM	> 50 µM	> 50 µM	> 50 µM	> 50 µM	–	–	COc1cccc(Nc2ncc(C)c(Nc3nc4ccccc4s3)n2)c1
> 50 µM	> 50 µM	> 50 µM	> 50 µM	> 50 µM	–	–	COc1ccc(Nc2ncc(C)c(Nc3nc4ccccc4s3)n2)cc1
